# Test results reported in publication PMC7893122 (Acta Pharmaceutica Sinica. B, 2020).
# Experiments:
# [1] = system: GLI1; assay: GLI-luciferase activity in light2 cells after transfection with GLI1; assay type: cell-based; conditions: read-out: IC50, GLI-luciferase activity provoked by forced expression of GLI1
# Method in brief: (§1)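 Light2 cells (NIH-3T3 stably carrying GLI-responsive firefly luciferase and renilla expression vector) lipofected with FLAG-GLI1 or MYC-GLI2-FL. Test compound added 24 h post-transfection, then 36 h exposure. Dual-luciferase read-out, firefly normalised to TK-renilla.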
# [2] = system: SMOA1 MB allografts (SMO^W539L); assay: SMOA1 MB allograft model; assay type: in vivo, nude mice; conditions: bid
# Method in brief: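 Primary SMOA1 MB allografts from ND2:SMOA1 transgenic mice grafted subcutaneously into nude mice. Dosing started at 100–150 mm3 tumour size: test compound p.o. twice daily, vehicle 0.5% CMC-Na, n ≥ 3 per group. Caliper measurement every 3 days; volume = 0.5 × length × width². Body weight tracked; group means ± SEM.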
# [3] = system: CHL normal cell line; assay: Cell growth inhibition; assay type: cell-based; conditions: 72 h
# Method in brief: (§2)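 Cells seeded in 96-well plates and incubated overnight. DMSO stocks of test compound were thawed at room temperature, diluted with saline to working concentrations, and added for 72 h. Growth read by CCK-8 assay, giving IC50/GI50.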
# [4] = system: SMO^D473H; assay: GLI-luciferase activity in light2 cells with ectopic SMO^D473H; assay type: cell-based; conditions: read-out: IC50, GLI-luciferase activity induced by SMO^D473H
# Method in brief: (§3)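 NIH-3T3-derived light2 reporter cells (stable GLI-responsive firefly luciferase plus renilla vector) with forced SMO expression, exposed to test compound for 36 h. Dual-luciferase kit read-out; firefly signal normalised to TK-renilla.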
# [5] = system: HH signaling pathway (GLI-responsive firefly luciferase reporter); assay: Dual luciferase reporter assay; assay type: cell-based; conditions: read-out: IC50 GLI-luc reporter
# [6] = system: H1975; assay: Cell growth inhibition; assay type: cell-based; conditions: Homo sapiens, NCI-H1975, 72 h
# Method in brief: as §2
# [7] = molecular target: hERG channel (Homo sapiens, UniProt Q12809); assay: hERG inhibition; assay type: cell-based
# hERG channel, sequence (Q12809 whole entry): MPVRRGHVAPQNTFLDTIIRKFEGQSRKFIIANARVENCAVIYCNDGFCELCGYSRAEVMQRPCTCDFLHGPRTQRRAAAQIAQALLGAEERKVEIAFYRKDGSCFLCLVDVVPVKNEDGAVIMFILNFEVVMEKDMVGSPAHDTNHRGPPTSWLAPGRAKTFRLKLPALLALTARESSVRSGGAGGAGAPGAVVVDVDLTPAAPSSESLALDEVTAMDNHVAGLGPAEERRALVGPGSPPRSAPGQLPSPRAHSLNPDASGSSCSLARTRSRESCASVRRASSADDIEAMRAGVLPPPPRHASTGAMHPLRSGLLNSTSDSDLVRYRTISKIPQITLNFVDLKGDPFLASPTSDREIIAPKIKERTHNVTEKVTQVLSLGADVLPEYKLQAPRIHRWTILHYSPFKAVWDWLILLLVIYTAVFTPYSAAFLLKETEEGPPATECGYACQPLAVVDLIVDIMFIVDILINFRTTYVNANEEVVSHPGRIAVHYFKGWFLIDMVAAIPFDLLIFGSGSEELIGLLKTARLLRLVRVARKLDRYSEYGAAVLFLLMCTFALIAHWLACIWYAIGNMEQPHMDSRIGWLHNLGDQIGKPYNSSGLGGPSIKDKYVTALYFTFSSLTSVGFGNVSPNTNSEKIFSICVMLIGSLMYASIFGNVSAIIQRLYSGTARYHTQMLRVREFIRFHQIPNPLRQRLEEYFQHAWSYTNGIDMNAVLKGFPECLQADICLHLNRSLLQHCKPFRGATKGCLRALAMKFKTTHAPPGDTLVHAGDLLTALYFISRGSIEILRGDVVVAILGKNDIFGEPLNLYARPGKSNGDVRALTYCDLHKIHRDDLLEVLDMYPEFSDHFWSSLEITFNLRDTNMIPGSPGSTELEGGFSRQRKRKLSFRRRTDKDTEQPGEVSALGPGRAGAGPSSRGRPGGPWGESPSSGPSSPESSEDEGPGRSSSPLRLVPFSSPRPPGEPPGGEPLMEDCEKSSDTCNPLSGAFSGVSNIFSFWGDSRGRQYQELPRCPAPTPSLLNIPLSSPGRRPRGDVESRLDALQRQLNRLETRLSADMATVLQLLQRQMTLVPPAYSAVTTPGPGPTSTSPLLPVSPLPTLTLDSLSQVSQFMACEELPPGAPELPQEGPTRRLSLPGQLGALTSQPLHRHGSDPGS
# [8] = system: endogenous GLI2; assay: Western blot of endogenous GLI2 in light2 cells; assay type: cell-based; conditions: 25 at 10 and 100 nmol/L, GDC-0449 100 nmol/L
# Method in brief: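 Light2 cells treated with test compound, lysed in LDS sample buffer, and run on SDS-PAGE. Immunoblotting used anti-GLI2 (1:1000), with GAPDH (1:5000) as reference.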
# [9] = system: KYSE450; assay: Cell growth inhibition; assay type: cell-based; conditions: Homo sapiens, KYSE-450, 72 h
# Method in brief: as §2
# [10] = system: N87; assay: Cell growth inhibition; assay type: cell-based; conditions: 72 h
# Method in brief: as §2
# [11] = system: CAL27; assay: Cell growth inhibition; assay type: cell-based; conditions: Homo sapiens, CAL-27, 72 h
# Method in brief: as §2
# [12] = system: SMO^WT; assay: GLI-luciferase activity in light2 cells with ectopic SMO^WT; assay type: cell-based; conditions: read-out: IC50, GLI-luciferase activity induced by SMO^WT
# Method in brief: as §3
# [13] = molecular target: BRD4 (BD1) (Homo sapiens, UniProt O60885); assay: Homogeneous time-resolved fluorescence binding assay, BRD4; conditions: IC50 BRD4 (BD1), mean ± SD from three separate experiments
# [14] = system: HSC-2; assay: Cell growth inhibition; assay type: cell-based; conditions: Homo sapiens, HSC-2, 72 h
# Method in brief: as §2
# [15] = Pharmacokinetics in Sprague–Dawley rats; assay type: in vivo; conditions: rat
# [16] = system: SMO^W535L; assay: GLI-luciferase activity in light2 cells with ectopic SMO^W535L; assay type: cell-based; conditions: read-out: IC50, GLI-luciferase activity induced by SMO^W535L
# Method in brief: as §3
# [17] = system: Colo680N; assay: Cell growth inhibition; assay type: cell-based; conditions: Homo sapiens, COLO-680N, 72 h
# Method in brief: as §2
# [18] = system: H3132; assay: Cell growth inhibition; assay type: cell-based; conditions: 72 h
# Method in brief: as §2
# [19] = system: DOHH-2; assay: Cell growth inhibition; assay type: cell-based; conditions: Homo sapiens, DOHH-2, 72 h
# Method in brief: as §2
# [20] = system: GLI2; assay: GLI-luciferase activity in light2 cells after transfection with GLI2; assay type: cell-based; conditions: read-out: IC50, GLI-luciferase activity provoked by forced expression of GLI2
# Method in brief: as §1
# [21] = system: HT1080; assay: Cell growth inhibition; assay type: cell-based; conditions: Homo sapiens, HT-1080, 72 h
# Method in brief: as §2
# [22] = system: GLI2-MYC; assay: Western blot of exogenous GLI2-MYC in transfected light2 cells; assay type: cell-based; conditions: light2 cells transfected with GLI2-MYC
# Method in brief: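 Light2 cells lipofected with FLAG-GLI1 or MYC-GLI2-FL; test compound added 24 h after transfection. Lysis in LDS sample buffer, then SDS-PAGE. Immunoblots probed with tag or GLI2 antibodies (1:1000), with GAPDH (1:5000) as reference.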
# [23] = system: TOV-21G; assay: Cell growth inhibition; assay type: cell-based; conditions: Homo sapiens, TOV21G, 72 h
# Method in brief: as §2
# [24] = system: SKM-1; assay: Cell growth inhibition; assay type: cell-based; conditions: Homo sapiens, SKM-1, 72 h
# Method in brief: as §2
# [25] = system: SMO wild MB; conditions: 20 mg/kg p.o., bid; cited from earlier work
# [26] = Sprague-Dawley, plasma, iv, 1 mg/kg
# [27] = Sprague-Dawley, plasma, po, 3 mg/kg
structure (smiles),measurement,setting,value
Cn1cc(-c2cc(N3CCCCS3(=O)=O)ccc2Oc2ccc(F)cc2F)c2c(F)c[nH]c2c1=O [Compound 25],IC50,[1],0.97 nM
same,Tolerability,[2]; 5 mg/kg p.o.,well tolerant
same,tumor growth inhibition (TGI),"[2]; 5 mg/kg p.o., Fig. 6A",83.3%
same,Tolerability,[2]; 10 mg/kg p.o.,well tolerant
same,tumor growth inhibition (TGI),"[2]; 10 mg/kg p.o., Fig. 5A",88.2%
same,Body weight change,"[2]; 10 mg/kg p.o., Fig. 5B",No obvious body weight loss
same,tumor growth inhibition (TGI),"[2]; 10 mg/kg p.o., Fig. 6A",87.6%
same,GI50,[3],> 10000 nM
same,IC50,[4],1.44 nM
same,IC50,[5],0.48 ± 0.08 nM
same,GI50,[6],34 nM
same,IC50,[7],27300 nM
same,Effect on abundance of endogenous GLI2 proteins,[8],dramatically reduced
same,GI50,[9],1600 nM
same,GI50,[10],130 nM
same,GI50,[11],110 nM
same,IC50,[12],1.16 nM
same,IC50,[13],1.51 ± 0.43 nM
same,GI50,[14],770 nM
same,AUC(0-inf),[15]; [26],614 ng·h/mL
same,AUC(0-t),[15]; [26],614 ng·h/mL
same,MRT inf,[15]; [26],46.2 min
same,clearance,[15]; [26],27.2 mL/min/kg
same,half-life,[15]; [26],32.4 min
same,AUC(0-inf),[15]; [27],406 ng·h/mL
same,AUC(0-t),[15]; [27],406 ng·h/mL
same,Cmax,[15]; [27],503 ng/mL
same,MRT inf,[15]; [27],57 min
same,Tmax,[15]; [27],15 min
same,half-life,[15]; [27],57.6 min
same,Vss_obs,[15]; i.v. 1 mg/kg,1.258 L/kg
same,IC50,[16],1.13 nM
same,GI50,[17],2300 nM
same,GI50,[18],140 nM
same,GI50,[19],6.6 nM
same,IC50,[20],2.2 nM
same,GI50,[21],1000 nM
same,Effect on expression of exogenous GLI2-MYC,[22],failed to inhibit
same,GI50,[23],23 nM
same,GI50,[24],19 nM
"CS(=O)(=O)c1ccc(C(=O)Nc2ccc(Cl)c(-c3ccccn3)c2)c(Cl)c1 [GDC-0449, reference compound]",Effect on tumor growth,"[2]; 20 mg/kg p.o., Fig. 5A",failed to affect the tumor growth
same,Effect on abundance of endogenous GLI2 proteins,[8],no effect
same,Tumor growth inhibition in SMO wild MB mice,[25],complete tumor growth inhibition
